Measured values taken from ChEMBL document CHEMBL4321877, “Development of Novel N-hydroxypyridone Derivatives as Potential Anti-Ischemic Stroke Agents” (J Med Chem, 2020).
≈ marks a conversion by molar mass, not a printed value. Calls of active or inactive are those of the source. No cut-off for these calls is given here.

Key:
SH-SY5Y [1] = assay: Neuroprotective activity against oxygen-glucose deprivation-induced toxicity in human SH-SY5Y cells assessed as cell viability at 10 uM preincubated for 2 hrs followed by OGD-challenge and measured after 24 hrs by MTT assay (reference value: 54.92 +/- 2.12%); format: functional; conditions: read-out: Activity
SH-SY5Y [2] = assay: Neuroprotective activity against oxygen-glucose deprivation-induced toxicity in human SH-SY5Y cells assessed as cell viability at 1 uM preincubated for 2 hrs followed by OGD-challenge and measured after 24 hrs by MTT assay (reference value: 54.92 +/- 2.12%); format: functional; conditions: read-out: Activity
[3] = Permeability of the compound incubated for 10 hrs by PAMPA; format: ADME; conditions: read-out: permeability
[4] = Antioxidant activity assessed as trolox equivalent of AAPH radical scavenging activity measured every min for 180 mins by ORAC-FL assay; format: functional
SH-SY5Y [5] = assay: Cytotoxicity against human SH-SY5Y cells assessed as reduction in cell viability at 10 uM measured after 24 hrs by MTT assay; format: cell-based
In short: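 SH-SY5Y cells (1:1 MEM/F12, 10% FBS) seeded 3 × 10^4 cells/well, grown 24 h, then exposed without insult for 24 h to 1.56–100 µM or to 1 and 10 µM (DMSO stock diluted in medium). MTT read at 490 nm; viability as % of untreated control.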

[6] = Metal chelating activity of the compound assessed as formation of ferrous-compound complex at 60 uM after 15 mins using ammonium iron(II) sulfate solution by UV-vis spectrophotometric method
[7] = Metal chelating activity of the compound assessed as formation of ferric-compound complex at 60 uM after 15 mins using ammonium iron citrate solution by UV-vis spectrophotometric method
SH-SY5Y [8] = assay: Neuroprotective activity against oxygen-glucose deprivation-induced toxicity in human SH-SY5Y cells assessed as cell viability at 2 uM preincubated for 2 hrs followed by OGD-challenge and measured after 24 hrs by MTT assay (reference value: 54.92 +/- 2.12%); format: functional; conditions: read-out: Activity
[9] = Solubility of the compound in […] incubated for 24 hrs by HPLC analysis; format: physicochemical
[10] = Metal chelating activity of the compound assessed as formation of ferric-compound complex at 60 uM after 15 mins using FeSO4 solution by UV-vis spectrophotometric method
[11] = Metal chelating activity of the compound assessed as formation of ferric-compound complex by measuring change in color at 60 uM after 15 mins using ammonium iron citrate solution by UV-vis spectrophotometric method
SH-SY5Y [12] = assay: Neuroprotective activity against oxygen-glucose deprivation-induced toxicity in human SH-SY5Y cells assessed as cell viability at 4 uM preincubated for 2 hrs followed by OGD-challenge and measured after 24 hrs by MTT assay (reference value: 54.92 +/- 2.12%); format: functional; conditions: read-out: Activity
[13] = Metal chelating activity of the compound assessed as formation of ferric-compound complex at 60 uM after 15 mins using FeCl3 solution by UV-vis spectrophotometric method
[14] = Metal chelating activity of the compound assessed as formation of ferric-compound complex at 60 uM after 15 mins using ammonium iron citrate solution by UV-vis spectrophotometric method
[15] = Metal chelating activity of the compound assessed as formation of ferric-compound complex by measuring change in color at 60 uM after 15 mins using FeSO4 solution by UV-vis spectrophotometric method
SH-SY5Y [16] = assay: Neuroprotective activity against oxygen-glucose deprivation-induced toxicity in human SH-SY5Y cells assessed as increase in cell viability preincubated for 2 hrs followed by OGD-challenge and measured after 24 hrs by MTT assay; format: functional, cell-based
HT-22 = assay: Neuroprotective activity against glutamate-induced cell death in mouse HT22 cells assessed as increase in cell viability up to 4 uM preincubated for 2 hrs followed by glutamate-challenge and measured after 24 hrs by MTT assay; format: functional, cell-based
In short: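 HT22 mouse hippocampal cells (DMEM, 10% FBS) seeded 5×10^4 cells/ml and grown 12 h. Compound added for 2 h, then 10 mM L-glutamic acid hydrochloride for 24 h. Viability by MTT at 490 nm as % of control; mean ± SD, n = 3.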

Rattus norvegicus = assay: Neuroprotective activity in Sprague-Dawley rat model of middle cerebral artery occlusion-induced ischemia-reperfusion injury assessed as reduction in disease severity score at 3 mg/kg, iv measured 24 hrs post-reperfusion; format: functional, organism-based
In short: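 Male Sprague-Dawley rats anesthetized with chloral hydrate (400 mg/kg i.p.); left MCA occluded by intraluminal nylon suture for 2 h, then withdrawn. Compound in 0.9% saline given by tail vein immediately after reperfusion; body temperature held at 37.0 ± 0.5 °C. mNSS scored 24 h later; n = 15–18, mean ± SEM.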

SH-SY5Y [17] = assay: Neuroprotective activity against oxygen-glucose deprivation-induced toxicity in human SH-SY5Y cells assessed as cell viability at 4 uM added immediately before OGD-challenge and measured after 24 hrs by MTT assay (reference value: 54.23 +/- 4.48%)
SH-SY5Y [18] = assay: Neuroprotective activity against oxygen-glucose deprivation-induced toxicity in human SH-SY5Y cells assessed as cell viability at 1 uM preincubated for 2 hrs followed by OGD-challenge and measured after 24 hrs by MTT assay (reference value: 54.23 +/- 4.48%); format: functional; conditions: read-out: Activity
SH-SY5Y [19] = assay: Neuroprotective activity against oxygen-glucose deprivation-induced toxicity in human SH-SY5Y cells assessed as cell viability at 10 uM preincubated for 2 hrs followed by OGD-challenge and measured after 24 hrs by MTT assay (reference value: 49.91%); format: functional; conditions: read-out: Activity
SH-SY5Y [20] = assay: Neuroprotective activity against oxygen-glucose deprivation-induced toxicity in human SH-SY5Y cells assessed as cell viability at 1 uM preincubated for 2 hrs followed by OGD-challenge and measured after 24 hrs by MTT assay (reference value: 49.91%); format: functional; conditions: read-out: Activity

Row | Structure (SMILES) | viability at 10 µM (SH-SY5Y [1]) | viability at 1 µM (SH-SY5Y [2]) | other results
1 | Cc1cc(C2CCCCC2)n(O)c(=O)c1CNC1CCCC1 | 61.9% | 67% | Papp at 10 h [3]: 3.89 ×10⁻⁶ cm/s; Activity [4]: inactive; Activity (SH-SY5Y [5]): Toxic
2 | C#CCNCc1c(C)cc(C2CCCCC2)n(O)c1=O | 61.6% | 63.6% | –
3 | Cc1cc(C2CCC2)n(O)c(=O)c1 | 71.2% | 46% | –
4 | CCCc1cc(C)cc(=O)n1O | 64% | 47% | –
5 | Cc1cc([C@H]2C[C@H]3CC[C@@H]2C3)n(O)c(=O)c1 | 64.5% | 70.6% | Activity [6]: Active; Activity [7]: Active; viability at 2 µM (SH-SY5Y [8]): > 80%; solubility at 24 h [9]: 1220 µg/mL (≈ 5.56 mM); Activity [10]: Active; Papp at 10 h [3]: 7.5 ×10⁻⁶ cm/s; Activity (umolequiv/umol) [4]: 1.13; Activity [11]: Active; viability at 4 µM (SH-SY5Y [12]): > 80%; Activity [13]: Active; Activity [14]: Active; Activity (SH-SY5Y [5]): Toxic; Activity [15]: Active
6 | Cc1cc(CC(C)C)n(O)c(=O)c1 | 73.3% | 47.7% | –
7 | CCCCCCCc1cc(C)cc(=O)n1O | 58.5% | 71.7% | Activity (SH-SY5Y [16]): inactive
8 | Cc1cc(C2CCCC2)n(O)c(=O)c1 | 70.7% | 52.4% | –
9 | Cc1cc(Cc2ccccc2)n(O)c(=O)c1 | 76.8% | 46.5% | –
10 | Cc1cc(C2CCCCCC2)n(O)c(=O)c1 | 38.4% | 71% | viability at 2 µM (SH-SY5Y [8]): > 80%; Papp at 10 h [3]: 4.42 ×10⁻⁶ cm/s; Activity [4]: inactive; Activity (SH-SY5Y [5]): Toxic
11 | CCCCCCCCCc1cc(C)cc(=O)n1O | 42.5% | 53% | –
12 | CCCCCc1cc(C)cc(=O)n1O | 62% | 63.5% | –
13 | Cc1cc(C2CCCCC2)n(O)c(=O)c1 | – | – | Activity [6]: Active; Activity (HT-22): Active; Activity [7]: Active; Activity (Rattus norvegicus): Active; Activity [10]: Active; Activity (umolequiv/umol) [4]: 0.52; Activity [11]: Active; Activity [13]: Active; Activity [14]: Active; Activity [15]: Active
14 | CCCCCCCNCc1c(C)cc(C2CCCCC2)n(O)c1=O | – | – | viability at 4 µM (SH-SY5Y [17]): 87.2%; viability at 1 µM (SH-SY5Y [18]): 60%
15 | Cc1cc(C2CCCCC2)n(O)c(=O)c1Br | 59.9% | 62.9% | –
16 | CCc1cc(C2CCCCC2)n(O)c(=O)c1 | 67.3% | 69.8% | Papp at 10 h [3]: 4.53 ×10⁻⁶ cm/s; Activity [4]: inactive

Row | Structure (SMILES) | viability at 10 µM (SH-SY5Y [1]) | viability at 1 µM (SH-SY5Y [2]) | other results
17 | Cc1cc(C2CC2)n(O)c(=O)c1 | 62.8% | 58.8% | –
18 | Cc1cc(C2CCCCC2)n(O)c(=O)c1CNC(C)C | 65.2% | 61% | –
19 | O=c1cccc(C2CCCCC2)n1O | 76.6% | 51.8% | –
20 | Cc1cc(C2CCCCC2)n(O)c(=O)c1CNc1ccccc1 | 75.5% | 56.8% | –
21 | Cc1cc(C)n(O)c(=O)c1 [METIPIROX] | 18.3% | 55.8% | –
22 | Cc1cc(C2CCCCC2)n(O)c(=O)c1I | 55.1% | 76.3% | viability at 2 µM (SH-SY5Y [8]): > 80%; Papp at 10 h [3]: 7.65 ×10⁻⁶ cm/s; Activity (umolequiv/umol) [4]: 0.2
23 | Cc1cc(C2CCCCC2)n(O)c(=O)c1Cl | 57.1% | 63.4% | –
24 | COC(=O)COn1c(C2CCCCC2)cc(C)cc1=O | 56.4% | 49.9% | –
25 | Cc1cc(C2CCCCC2)n(OCC(=O)O)c(=O)c1 | 55.9% | 56% | –
26 | CNCc1c(C)cc(C2CCCCC2)n(O)c1=O | 67.5% | 60.9% | –
27 | Cc1cc(=O)n(O)c(C2CCCCC2)c1Br | 63.2% | 81% | Papp at 10 h [3]: 3.97 ×10⁻⁶ cm/s; Activity [4]: inactive
28 | CCOn1c(C2CCCCC2)cc(C)cc1=O | – | – | viability at 10 µM (SH-SY5Y [19]): 43.9%; Activity [7]: inactive; viability at 1 µM (SH-SY5Y [20]): 46.3%; Activity [10]: inactive
29 | CCCNCc1c(C)cc(C2CCCCC2)n(O)c1=O | 68% | 61% | –
30 | O=c1c2ccccc2cc(C2CCCCC2)n1O | 61.6% | 78.5% | Papp at 10 h [3]: 4.43 ×10⁻⁶ cm/s; Activity [4]: inactive
31 | Cc1cc(C2CCCCC2)n(O)c(=O)c1 [CICLOPIROX] | 69.8% | 70.1% | solubility at 24 h [9]: 1430 µg/mL (≈ 6.9 mM); Papp at 10 h [3]: 8.17 ×10⁻⁶ cm/s; Activity (SH-SY5Y [5]): Toxic
32 | Cc1cc(C2CCCCC2)n(O)c(=O)c1C=O | 56.5% | 54.8% | –
